# Most compounds without a hit are left out; they make up all but 3.7% or so of the library.
# SR-BI DiI inh: inhibitors of mouse SR-BI mediated HDL lipid uptake; Q61009; ldlA[mSR-BI] CHO cells, DiI-HDL uptake fluorescence, 3 h; inhibition, % at 12.5 µM; hit rate 0.96% among 320,000; AID 488896;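 active = mean replicate inhibition of at least 70% and a set share of replicates each scoring 70 or more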;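 also: 0% = median of neutral control wells and 100% = median of positive control wells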
# Target sequence (Q61009 whole entry, looked up): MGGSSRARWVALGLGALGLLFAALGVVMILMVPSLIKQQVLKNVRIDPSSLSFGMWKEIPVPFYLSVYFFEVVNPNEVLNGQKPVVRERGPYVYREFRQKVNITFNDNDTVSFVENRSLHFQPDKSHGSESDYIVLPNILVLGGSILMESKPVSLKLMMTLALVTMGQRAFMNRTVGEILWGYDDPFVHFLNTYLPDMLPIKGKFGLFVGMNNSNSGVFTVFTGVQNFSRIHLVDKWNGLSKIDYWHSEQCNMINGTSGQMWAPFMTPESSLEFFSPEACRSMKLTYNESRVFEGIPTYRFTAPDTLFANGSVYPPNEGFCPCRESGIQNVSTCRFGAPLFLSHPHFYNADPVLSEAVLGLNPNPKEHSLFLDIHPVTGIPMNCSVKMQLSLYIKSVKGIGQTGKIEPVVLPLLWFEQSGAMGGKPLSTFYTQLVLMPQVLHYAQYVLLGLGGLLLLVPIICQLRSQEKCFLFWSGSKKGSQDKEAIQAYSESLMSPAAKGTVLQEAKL
# SR-BI DiI-HDL act: enhances SR-BI lipid uptake from DiI-HDL; CHO ldlA[mSR-BI] cells, DiI-HDL uptake fluorescence, 3 h; 100 = double the neutral-control signal; activation, % at 12.5 µM; hit rate 0.096% among 320,000;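 active = mean replicate activation of at least 60% and every replicate at or above 60%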;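 also: 0% = median plate neutral-control signal and 100% = twice that signal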
#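 Test system: SR-BI-overexpressing, LDLR-lacking CHO cells; Also added: labelled HDL, 10 µg/mL; Measured by: bottom-read cell fluorescence after medium removal, ex 550/em 595 nm; Timing: 3 h uptake period with compound, 37 °C; Buffer or medium: F12, 0.5% BSA, 25 mM HEPES; Doses: single compound concentration, delivered by pin transfer.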
# GAA850 FXN act: frataxin GAA850 promoter activation; HEK293 lucGAA850 FXN promoter luciferase reporter, 24 h; percent of 10 µM SAHA response; activation, % at 6 µM; hit rate 0.56% among 360,000; AID 540364;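 active = activation above the average of all compounds screened plus 3 SD, cutoff fixed separately per campaign, cut at about 7.5% in these data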;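 also: 0% = DMSO wells and 100% = 10 µM SAHA wells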
# AHR activator: activates the human aryl hydrocarbon receptor. AID 2796. hit rate 2.5% among 320,000. P35869. AHR-responsive luciferase reporter cells, luminescence. activation, % at 5 µM; in the data active = activation above about 47%;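 also: 0% = vehicle wells and 100% = reference agonist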
# GASC-1 inh: blocks human GASC-1 demethylase activity. Q9H3R0. GST-JMJD2C(1-420) H3K9me3 demethylation, DELFIA europium. inhibition, % at 2.35 µM. hit rate 0.069% among 330,000. AID 2099;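 active = more than half of a compound's replicate wells show inhibition beyond 50%, single wells judged on their own value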;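 also: signal counts dimethyl H3K9 product captured on neutravidin plate; 0% = median of DMSO wells and 100% = 0.3 times that DMSO median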
# * hit, by the source's call; u = inconclusive; x = no result shown.
SMILES,SR-BI DiI inh,SR-BI DiI-HDL act,GAA850 FXN act,AHR activator,GASC-1 inh
Fc1ccc(CCN2CCN=C2Nc2ccccc2)cc1,-67.8,67.8*,-1.8,0.4,-2.7
COc1ccc(C(=O)Nc2nc(C)c(C)s2)cc1OC,79.1*,-79.1,1.6,32.5,1.0
CCCNC(=O)C1(C)CCN1C(=O)c1ccccc1CCc1ccccc1 (stereo not drawn),x,x,-1.4,x,x
COc1ccc(NC(=O)C(=O)Nc2cccc3cccnc23)cc1OC,7.0,-7.0,1.4,-8.5,-22.7
O=C1c2ccccc2C(=O)N1c1ccccc1,3.6,-3.6,-1.9,x,x
CCn1c2ccccc2c2cc(NC(=O)c3cc(C)on3)ccc21,52.5,-52.5,0.4,53.4*,-16.1
CCCCN(CCCC)CCCN1CC(=O)N2[C@@H](Cc3c([nH]c4ccccc34)C2(C)C)C1=O,3.8,-3.8,-2.3,1.6,-2.8
COc1cc(CNC(=O)CCn2nc(C)c3c(C)n(-c4ccccc4)nc3c2=O)cc(OC)c1OC,10.7,-10.7,-0.6,2.5,1.9
COc1ccccc1S(=O)(=O)Cc1ccc(C(=O)NCCN2CCCCCC2)o1,-2.0,2.0,1.9,47.0*,-5.9
CCn1ncc(Br)c1C(=O)Nc1ccc(F)cc1F,-0.4,0.4,2.3,5.0,4.2
Oc1ccc2ccccc2c1/C=N/c1nccs1,13.2,-13.2,0.9,19.0,0.8
COCCN1Cc2cccc(C(=O)Nc3cccc(C)c3C)c2C1=O,7.1,-7.1,-0.7,3.3,47.4
O=C(c1ccc(Cl)c(S(=O)(=O)NCc2ccco2)c1)N1CCN(c2ccc(F)cc2)CC1,46.4,-46.4,-1.9,2.1,2.0
CCOC(CNC(=O)c1cccn2c(=O)c3c(C)c(C)sc3nc12)OCC,5.7,-5.7,-1.4,8.3,6.1
CN(C)/C=C(\C=N\OCc1ccc(Cl)cc1Cl)C(=O)Nc1ccc(Cl)c(Cl)c1,4.1,-4.1,0.1,0.6,-14.4
O=c1cc(/C=C/c2ccccc2)oc2ccccc12,1.2,-1.2,6.9,59.7*,0.3
COc1cccc2sc(NNC(=O)COc3ccccc3)nc12,-14.7,14.7,0.0,51.1*,5.1
CN(C)C(=O)CSc1nnc2sc3ccccc3n12,-34.0,34.0,0.6,57.5*,-4.8
COc1ccc(NC(=O)CC2Nc3cccc4cccc(c34)NC2=O)cc1 (stereo not drawn),15.9,-15.9,-2.4,56.6*,-2.8
CCOc1ccccc1NC(=O)CN1CCc2ccccc2C1,-7.8,7.8,0.3,15.4,-5.2
Cc1ccc(C(=O)Nc2ccc(N3CCN(C(=O)c4ccco4)CC3)cc2)c(Cl)c1,84.6*,-84.6,0.6,-5.1,194.9
CC(=O)c1c(C)[nH]c(C(=O)Nc2ccc3c(c2)OCCO3)c1C,64.5,-64.5,1.3,53.7*,-5.0
COc1ccc(-c2sc3ccc(OC)cc3c2-c2ccc(O)cc2)cc1,u,-71.1,1.0,64.8*,19.4
Cc1ccc(N/C=C/C(=O)c2ccccc2)cc1Br,4.7,-4.7,3.0,54.6*,14.3
CCOc1ccccc1NC(=O)n1ncc2c(C)cccc21,41.3,-41.3,0.0,47.9*,-3.9
SMILES,SR-BI DiI inh,SR-BI DiI-HDL act,GAA850 FXN act,AHR activator,GASC-1 inh
COC(=O)c1ccc(COC(=O)c2ccc(CS(=O)(=O)c3ccc(C)cc3)cc2)cc1,9.6,-9.6,2.8,3.2,-11.3
Cc1cc(C)cc(C(=O)Nc2ccc(N3CCCC3)cc2)c1,87.5*,-87.5,4.2,-5.7,4.6
COc1cc(OC)cc(-c2c(-c3cccs3)c3cc(-c4ccc(SC)cc4)ccc3n2C)c1,19.6,-19.6,0.7,0.3,-0.3
COc1ccc2oc3cc(C)[n+]([O-])c(-c4ccc(Br)cc4)c3c2c1,28.7,-28.7,-3.2,2.6,7.1
O=C(COC(=O)Cc1cccs1)Nc1cc(S(=O)(=O)N2CCOCC2)ccc1Cl,-38.3,38.3,-0.6,2.6,6.7
COc1ccc(OCc2cc(C(=O)N3CCCC(CO)C3)no2)c2ccccc12 (stereo not drawn),4.5,-4.5,5.1,50.3*,9.4
CSc1nsc(SC)c1C(=O)Nc1ccc(Cl)cc1,27.1,-27.1,1.1,58.0*,-4.0
Cc1nnc(-c2cnn(C)c2N)n1CCCN(C)C,-0.2,0.2,1.3,13.8,10.1
CC(C)N1C(=O)S/C(=C/c2ccc3c(c2)n(C)c(=O)n3C)C1=O,0.8,-0.8,4.2,-4.8,-5.5
Clc1ccc(Nc2nc3cccnc3s2)cc1,-9.1,9.1,6.9,52.7*,-9.0
C(=N/n1c2ccccc2c2ccccc21)/c1ccco1,52.8,-52.8,0.3,51.0*,-1.2
CCCCCOc1ccc(CSC(=N)N)cc1[N+](=O)[O-],27.8,-27.8,3.0,1.1,-5.6
O=C(Nc1ccc2c(c1)OCCO2)c1ccccc1F,-14.6,14.6,0.5,-0.6,2.5
CCc1ccc(S(=O)(=O)c2n[nH]n3c2nc(=O)c2ccccc23)cc1,-9.2,9.2,-1.5,0.9,3.3
COc1ccc(NC(=O)c2ccc(CN3CCN(c4ccccc4)CC3)cc2)cc1OC,76.1*,-76.1,-4.7,6.7,x
COc1ccc(C)c2sc(=NC(=O)c3ccccc3)n(C)c12,74.1*,-74.1,3.6,33.8,9.5
N#Cc1nc(-c2cccc(Cl)c2)oc1N1CCC(C(N)=O)CC1,-0.2,0.2,0.2,6.7,-10.4
COc1cccc(/C=N/Nc2snc(SC)c2C#N)c1,26.4,-26.4,1.6,48.7*,4.1
C=CCSc1nc2sc3c(c2c(=O)n1CC)CCc1ccccc1-3,-19.9,19.9,1.9,56.3*,19.2
Nc1ncnc2c1ncn2C1O[C@H](CO)[C@@H](O)[C@@H]1O (stereo partly drawn),-21.3,21.3,0.1,1.2,x
COc1cc(CNCCc2ccccc2)ccc1OCC(N)=O,-63.7,63.7*,2.6,-0.7,9.3
COc1ccc2c(c1)c1nnc(SCC(=O)N3C(C)CCCC3C)nc1n2C (stereo not drawn),12.1,-12.1,1.1,50.4*,8.6
C=CCN1C(=O)/C(=C2/Sc3ccc(OC)cc3N2C)SC1=Nc1ccccc1,96.1*,-96.1,1.8,4.2,-14.0
COc1cc(NC(=O)CN2C(=O)CN(C)C2=O)c(C)cc1[N+](=O)[O-],-28.1,28.1,-2.9,0.3,-26.3
CC1(C)OC(=O)N(c2ccccc2)C12C=Cc1c(ccc3ccccc13)O2 (stereo not drawn),-23.6,23.6,1.6,4.0,2.5
SMILES,SR-BI DiI inh,SR-BI DiI-HDL act,GAA850 FXN act,AHR activator,GASC-1 inh
Cc1cc(C)n(-c2nc(NC(C)C)nc(NC(C)C)n2)n1,-1.2,1.2,9.6*,2.9,-2.2
O=C(/C=C/NNC(=O)c1ccccc1)c1ccc(Br)cc1,118.1*,-118.1,0.9,2.6,-13.4
CCNC(=S)NC(=NCc1cccnc1)Nc1nc(C)cc(C)n1,-10.0,10.0,0.8,40.1,75.8*
CCOc1cc(NC(=S)Nc2ccccc2)c(OCC)cc1NC(=O)c1ccc(OC)cc1,88.8*,-88.8,-0.7,25.2,-2.5
CC(=O)[C@@H]1[C@@H]2C(=O)N(C3CCCCC3)C(=O)[C@@H]2C2c3ccccc3C=CN21 (stereo partly drawn),x,x,x,27.0,-1.0
N/C(=N\OC(=O)c1cccc([N+](=O)[O-])c1)c1ccccn1,-8.5,8.5,1.6,68.2*,7.0
